Test results: ChEMBL document CHEMBL4673367, “N-Benzyl-linoleamide, a Constituent of Lepidium meyenii (Maca), Is an Orally Bioavailable Soluble Epoxide Hydrolase Inhibitor That Alleviates Inflammatory Pain” (J Nat Prod, 2020)
Activity calls are given as the source filed them.

Legend:
[1] = target: T1, Bifunctional epoxide hydrolase 2 (Mus musculus, UniProt P34914); assay: Inhibition of recombinant mouse sEH expressed in baculovirus expression system using MNPC as substrate by fluorescence-based assay
T1 sequence (P34914 whole entry): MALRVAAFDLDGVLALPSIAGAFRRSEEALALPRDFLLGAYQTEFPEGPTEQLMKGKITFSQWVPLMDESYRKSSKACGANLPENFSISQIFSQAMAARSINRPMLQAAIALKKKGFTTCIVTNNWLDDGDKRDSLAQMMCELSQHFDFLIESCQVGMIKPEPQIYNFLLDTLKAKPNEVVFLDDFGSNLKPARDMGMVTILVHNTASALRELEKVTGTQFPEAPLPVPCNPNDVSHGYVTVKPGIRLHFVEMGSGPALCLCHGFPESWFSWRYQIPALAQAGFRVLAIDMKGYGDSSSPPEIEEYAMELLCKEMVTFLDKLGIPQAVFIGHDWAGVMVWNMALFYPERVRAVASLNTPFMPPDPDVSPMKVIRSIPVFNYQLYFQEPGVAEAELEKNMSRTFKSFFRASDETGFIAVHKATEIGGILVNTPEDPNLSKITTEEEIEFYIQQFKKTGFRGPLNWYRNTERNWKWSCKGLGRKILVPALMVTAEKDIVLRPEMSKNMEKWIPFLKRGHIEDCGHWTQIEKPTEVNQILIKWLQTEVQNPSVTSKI
Procedure, shortened: (§1)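 Recombinant human, mouse or rat sEH tested with serial dilutions of inhibitor in 96-well format. MNPC substrate at 5 μM final. Fluorescent 6-methoxynaphthaldehyde product read at ex 330 / em 465 nm. IC50 derived from these readings.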

[2] = target: T2, Bifunctional epoxide hydrolase 2 (Rattus norvegicus, UniProt P80299); assay: Inhibition of recombinant rat sEH expressed in baculovirus expression system using MNPC as substrate by fluorescence-based assay; procedure, shortened: as §1
T2 sequence (P80299 whole entry): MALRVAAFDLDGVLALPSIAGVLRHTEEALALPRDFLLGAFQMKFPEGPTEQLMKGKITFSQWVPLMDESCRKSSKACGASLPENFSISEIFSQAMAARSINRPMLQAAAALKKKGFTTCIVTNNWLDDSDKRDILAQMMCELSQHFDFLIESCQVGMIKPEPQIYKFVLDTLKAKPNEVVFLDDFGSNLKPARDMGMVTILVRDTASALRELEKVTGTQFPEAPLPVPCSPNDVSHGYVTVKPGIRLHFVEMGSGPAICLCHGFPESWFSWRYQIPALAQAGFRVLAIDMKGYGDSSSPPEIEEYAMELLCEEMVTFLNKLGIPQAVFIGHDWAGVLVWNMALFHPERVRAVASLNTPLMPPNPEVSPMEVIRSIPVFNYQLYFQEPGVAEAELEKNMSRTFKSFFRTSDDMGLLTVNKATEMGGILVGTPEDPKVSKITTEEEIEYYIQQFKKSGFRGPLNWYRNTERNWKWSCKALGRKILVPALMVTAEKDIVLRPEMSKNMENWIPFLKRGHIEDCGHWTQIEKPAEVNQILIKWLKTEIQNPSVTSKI

[3] = Cmax in Sprague-Dawley rat at 100 mg/kg, po measured up to 96 hrs by LC/MS/MS analysis; assay type: ADME, organism-based; parameters: route oral, dose 100 mg/kg, time <=96; details: in vivo
Procedure, shortened: (§2)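 Male SD rats (8 weeks, 250–300 g, n=4/group) given a single oral gavage of 100 mg/kg in 100% NEOBEE 1053. Plasma concentrations followed over a 96-h time course. Blood processed and quantified by an earlier reported method. Parameters reported as mean ± SEM.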

[4] = Half life in Sprague-Dawley rat at 100 mg/kg, po measured up to 96 hrs by LC/MS/MS analysis; assay type: ADME, organism-based; details: in vivo; procedure, shortened: as §2
[5] = Tmax in Sprague-Dawley rat at 100 mg/kg, po measured up to 96 hrs by LC/MS/MS analysis; assay type: ADME, organism-based; details: in vivo; procedure, shortened: as §2
[6] = target: T3, Bifunctional epoxide hydrolase 2 (Homo sapiens, UniProt P34913); assay: Inhibition of recombinant human sEH expressed in baculovirus expression system using MNPC as substrate by fluorescence-based assay; procedure, shortened: as §1
T3 sequence (P34913 whole entry): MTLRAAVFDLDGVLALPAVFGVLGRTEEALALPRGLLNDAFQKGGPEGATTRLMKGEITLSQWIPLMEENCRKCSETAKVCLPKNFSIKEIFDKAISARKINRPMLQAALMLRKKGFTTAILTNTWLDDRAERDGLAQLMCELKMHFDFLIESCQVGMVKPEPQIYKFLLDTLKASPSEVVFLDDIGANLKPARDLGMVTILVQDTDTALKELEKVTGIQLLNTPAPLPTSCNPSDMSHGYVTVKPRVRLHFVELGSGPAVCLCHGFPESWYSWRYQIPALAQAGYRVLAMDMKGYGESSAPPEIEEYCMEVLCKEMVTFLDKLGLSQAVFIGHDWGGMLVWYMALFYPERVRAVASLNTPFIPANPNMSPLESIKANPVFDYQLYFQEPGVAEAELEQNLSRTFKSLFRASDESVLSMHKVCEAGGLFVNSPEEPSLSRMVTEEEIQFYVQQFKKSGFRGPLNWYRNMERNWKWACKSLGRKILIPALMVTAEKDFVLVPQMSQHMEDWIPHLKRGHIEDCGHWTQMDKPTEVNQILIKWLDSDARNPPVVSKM

[7] = test system: Rattus norvegicus; assay: Antinociceptive activity against LPS-induced inflammatory pain Sprague-Dawley rat model assessed as increase in paw withdrawal threshold at 100 mg/kg, po measured up to 6 hrs by von Frey assay; assay type: functional, organism-based; details: time hrs <=6
Procedure, shortened: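 Male SD rats, n=4/group, randomized and blinded. Baseline von Frey mechanical withdrawal thresholds taken before dosing. Oral gavage of 100 mg/kg in 1 mL 100% NEOBEE 1053 (vehicle control alongside). Immediately after, 50 μL of 0.2 μg/mL LPS in saline injected intraplantar into one hind paw. Ipsilateral thresholds measured 3–5 times per rat per time point over 6 h. Expressed as percent of baseline, group mean ± SEM.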

[8] = AUC in Sprague-Dawley rat at 100 mg/kg, po measured up to 96 hrs by LC/MS/MS analysis; assay type: ADME, organism-based; parameters: route oral, dose 100 mg/kg, time <=96; details: in vivo; procedure, shortened: as §2

SMILES	IC50 [1] [nM]	IC50 [2] [nM]	Cmax [3] [nM]	t1/2 [4] [h]	Tmax [5] [h]	IC50 [6] [nM]	Activity [7]	AUC [8] [nM·h]
CCCCC/C=C\C/C=C\CCCCCCCC(=O)NCCc1ccccc1	91	33						
CC/C=C\C/C=C\C/C=C\CCCCCCCC(=O)NCc1ccccc1	28	23	54	14.6	6	134	inactive	723
CC/C=C\C/C=C\C/C=C\CCCCCCCC(=O)NCCc1ccccc1	39	15				15		
CCCCC/C=C\C/C=C\C/C=C\C/C=C\CCCC(=O)NCc1ccccc1	50	40				123		
CC/C=C\C/C=C\C/C=C\C/C=C\C/C=C\CCCC(=O)NCc1cccc(OC)c1	49	18.6				63		
CCCCCCCCCCCCCCCC(=O)NCc1cccc(OC)c1	159	113				235		
CC/C=C\C/C=C\C/C=C\C/C=C\C/C=C\CCCC(=O)NCc1ccccc1	43	29				111		
CC/C=C\C/C=C\C/C=C\CCCCCCCC(=O)NCc1ccc(OC)c(OC)c1	122	90				84		
CCCCCCCCCCCCCCCCCC(=O)NCc1cccc(OC)c1	89900	28700				16100		
CCCCC/C=C\C/C=C\C/C=C\C/C=C\CCCC(=O)NCc1cccc(OC)c1	73	22				55		
CCCCC/C=C\C/C=C\CCCCCCCC(=O)NCc1ccc(OC)c(OC)c1	148	111				104		
CCCCC/C=C\C/C=C\CCCCCCCC(=O)NCc1cccc(OC)c1	38	43				92		
CCCCCCCC/C=C\CCCCCCCC(=O)NCc1ccccc1	265	198				893		
CCCCCCCCCCCCCCCCCC(=O)NCc1ccccc1	59600	35800				> 100000		
CCCCCCCCCCCCCCCC(=O)NCc1ccc(OC)c(OC)c1	> 100000	15900				7060		
CCCCC/C=C\C/C=C\CCCCCCCC(=O)NCc1ccccc1	44	41	519	9	3	155	Active	3690
CCCCCCCCCCCCCCCC(=O)NCc1ccccc1	422	370				524		
CCCCCCCC/C=C\CCCCCCCC(=O)NCc1cccc(OC)c1	126	84				241		
CC/C=C\C/C=C\C/C=C\CCCCCCCC(=O)NCc1cccc(OC)c1	27	9.3				76		
